Results: ChEMBL document CHEMBL1124104, “(Acyloxy)benzophenones and (acyloxy)-4-pyrones. A new class of inhibitors of human neutrophil elastase” (J Med Chem, 1988)
One block for each compound: values may come before it.

Columns and labels:
[1] = biological target: T1, Neutrophil elastase (Homo sapiens, UniProt P08246); assay: Inhibitory activity against human leukocyte elastase at 10e-7 M
T1 sequence (P08246 whole entry): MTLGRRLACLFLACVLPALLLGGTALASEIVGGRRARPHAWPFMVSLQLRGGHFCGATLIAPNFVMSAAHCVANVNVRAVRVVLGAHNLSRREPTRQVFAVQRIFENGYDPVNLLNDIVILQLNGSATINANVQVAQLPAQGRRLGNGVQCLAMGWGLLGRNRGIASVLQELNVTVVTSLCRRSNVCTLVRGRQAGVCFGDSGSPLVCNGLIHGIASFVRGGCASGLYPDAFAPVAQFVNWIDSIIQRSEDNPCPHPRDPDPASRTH

[2] = Inhibitory activity against Hog pancreatic elastase; IA = Inactive at 10e-5 M; set-up: species or system Sus scrofa
[3] = Inhibitory activity against pancreatic elastase; IA = Inactive at 10e-5 M
[4] = biological target: T1, Neutrophil elastase; assay: Inhibitory activity against human leukocyte elastase at 10e-6 M
[5] = biological target: T1, Neutrophil elastase; assay: Inhibitory activity against human leukocyte elastase at 10e-5 M
Summary of the method: (§1)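 HLE activity followed as rise in absorbance at 410 nm from nitroanilide release; substrate (methoxysuccinyl)Ala-Ala-Pro-Val nitroanilide at 10⁻⁴ M. Run in 0.2 M Tris, pH 8.0, 30 °C. Inhibitors and substrate dissolved in DMSO, which made up 10% of the final medium. Enzyme titrated to give 0.12 OD unit/min per 10 mm path.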

[6] = biological target: T2, Neutrophil elastase (Homo sapiens) (UniProt P08246); assay: Inhibitory activity against [14C]-Elastin hydrolysis at 2 uM concentration and 3h.
T2 sequence (whole entry): T1 sequence (P08246 whole entry)
Summary of the method: (§2)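 Elastase digestion of [¹⁴C]elastin, quantitated by radiolabel release (method of Bielefeld et al.). Substrate, inhibitor and elastase were all present for the whole run, and % inhibition was read at 1, 2 and 3 h.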

[7] = biological target: T2, Neutrophil elastase (Homo sapiens); assay: Inhibitory activity against [14C]elastin hydrolysis at 4 uM concentration and 3h.; summary of the method: as §2
[8] = biological target: T2, Neutrophil elastase (Homo sapiens); assay: Inhibitory activity against [14C]elastin hydrolysis at 2 uM concentration and 1h.; summary of the method: as §2
[9] = biological target: T2, Neutrophil elastase (Homo sapiens); assay: Inhibitory activity against [14C]elastin hydrolysis at 4 uM concentration and 2 hr.; summary of the method: as §2
[10] = biological target: T2, Neutrophil elastase (Homo sapiens); assay: Inhibitory activity against [14C]-Elastin hydrolysis at 2 uM concentration and 2 hr.; summary of the method: as §2
[11] = biological target: T2, Neutrophil elastase (Homo sapiens); assay: Inhibitory activity against [14C]elastin hydrolysis at 3 uM concentration and 2 hr.; summary of the method: as §2
[12] = biological target: T2, Neutrophil elastase (Homo sapiens); assay: Inhibitory activity against [14C]elastin hydrolysis at 3 uM concentration and 1h.; summary of the method: as §2
[13] = biological target: T2, Neutrophil elastase (Homo sapiens); assay: Inhibitory activity against [14C]-Elastin hydrolysis at 3 uM concentration and 3h.; summary of the method: as §2
[14] = biological target: T2, Neutrophil elastase (Homo sapiens); assay: Inhibitory activity against [14C]elastin hydrolysis at 4 uM concentration and 1h.; summary of the method: as §2
[15] = biological target: T2, Neutrophil elastase (Homo sapiens); assay: Inhibitory activity against [14C]elastin hydrolysis at 1 uM concentration and 2 hr.; summary of the method: as §2
[16] = biological target: T2, Neutrophil elastase (Homo sapiens); assay: Inhibitory activity against [14C]elastin hydrolysis at 1 uM concentration and 1h.; summary of the method: as §2
[17] = biological target: T2, Neutrophil elastase (Homo sapiens); assay: Inhibitory activity against [14C]-Elastin hydrolysis at 0.5 uM concentration and 2 hr.; summary of the method: as §2
[18] = Inhibitory activity against Hog pancreatic elastase IA = Inactive at 10e-5 M; set-up: species or system Sus scrofa
[19] = biological target: T2, Neutrophil elastase (Homo sapiens); assay: Inhibitory activity against [14C]elastin hydrolysis at 1 uM concentration and 3h.; summary of the method: as §2
[20] = biological target: T1, Neutrophil elastase; assay: Inhibitory activity against human leukocyte elastase at 10e-8 M
[21] = biological target: T2, Neutrophil elastase (Homo sapiens); assay: Inhibitory activity against [14C]elastin hydrolysis at 0.5 uM concentration and 1h.; summary of the method: as §2
[22] = biological target: T2, Neutrophil elastase (Homo sapiens); assay: Inhibitory activity against [14C]elastin hydrolysis at 0.5 uM concentration and 3h.; summary of the method: as §2
[23] = biological target: T1, Neutrophil elastase; assay: Binding affinity towards human leukocyte elastase at 10e-8 M; summary of the method: as §1
[24] = biological target: T2, Neutrophil elastase (Homo sapiens); assay: Inhibitory activity against human leukocyte elastase at 10e-4 M; summary of the method: as §1
[25] = biological target: T1, Neutrophil elastase; assay: Inhibitory activity against human leukocyte elastase;IA = Inactive at 10e-4 M; summary of the method: as §1
[26] = biological target: T1, Neutrophil elastase; assay: Inhibitory activity against human leukocyte elastase; No inhibition at 1x10E-2 M; summary of the method: as §1

SMILES: Cc1cc(C)c(C(=O)OCc2cc(=O)c(OC(=O)C(C)(C)C)co2)c(C)c1
- IC50 [4]: 8.4 µM

SMILES: CCCCCCCCCCCCC(C)(C)C(=O)OCc1cc(=O)c(OC(=O)C(C)(C)C)co1
- IC50 [1]: 0.6 µM

SMILES: CCCCCCCC/C=C/CCCCCCCC(=O)OCc1cc(=O)c(OC(=O)[C@]23C[C@H]4C[C@H](C[C@H](C4)C2)C3)co1
- IC50 [5]: 80 µM

SMILES: CCCCCCCC/C=C/CCCCCCCCCCCC(=O)OCc1cc(=O)c(OC(=O)C(C)(C)C)co1
- inhibition [6]: 13%
- inhibition [7]: 22%
- inhibition [8]: 61%
- inhibition [9]: 50%
- inhibition [10]: 33%
- inhibition [11]: 46%
- inhibition [12]: 74%
- inhibition [13]: 32%
- IC50 [1]: 0.16 µM
- inhibition [14]: 77%

SMILES: CC(C)(C)C(=O)Oc1ccc(S(=O)(=O)c2ccc(O)cc2)cc1
- IC50 [1]: 1.8 µM

SMILES: CCC(=O)Oc1ccc(C(=O)c2ccccc2)cc1
- IC50 [4]: 6.2 µM

SMILES: CC(C)(C)C(=O)OCc1cc(=O)c(OC(=O)C(C)(C)C)co1
- IC50 [5]: 36 µM

SMILES: O=C(c1ccccc1)c1ccc(OC(=O)C2CC2)cc1
- IC50 [4]: 1.4 µM

SMILES: O=c1cc(COC2CCOCC2)occ1OC(=O)[C@]12C[C@H]3C[C@H](C[C@H](C3)C1)C2
- inhibition [24]: 33%

SMILES: CC(C)(C)C(=O)Oc1coc(CO)cc1=O
- IC50 [25]: Not Active

SMILES: CC1(C)Cc2cc(C(=O)c3ccccc3)ccc2OC1=O
- IC50 [26]: No inhibition

SMILES: CCCCCCCC/C=C/CCCCCCCC(=O)OCc1cc(=O)c(OC(=O)C(C)(C)C)co1
- IC50 [1]: 0.3 µM

SMILES: CCCCCCCCCCCCCCCCCCCC(=O)OCc1cc(=O)c(O)co1
- IC50 [1]: 9 µM

SMILES: CC(C)(C)C(=O)Oc1cc(C(=O)OCc2cc(=O)c(OC(=O)C(C)(C)C)co2)cc(OC(=O)C(C)(C)C)c1OC(=O)C(C)(C)C
- inhibition [15]: 15%
- inhibition [6]: 5%
- inhibition [8]: 58%
- inhibition [19]: 3%
- inhibition [16]: 39%
- inhibition [10]: 44%
- inhibition [11]: 67%
- inhibition [12]: 71%
- inhibition [13]: 31%
- IC50 [1]: 0.1 µM

The remaining lines, values ahead:

- IC50 [1]: 0.46 µM
SMILES: CC(C)(C)C(=O)Oc1ccc(Cc2ccc(OC(=O)C(C)(C)C)cc2)cc1

- IC50 [2]: Not Active
- IC50 [1]: 0.2 µM
- IC50 [3]: Not Active
SMILES: CC(C)(C)C(=O)Oc1ccc(C(=O)OCc2cc(=O)c(OC(=O)C(C)(C)C)co2)cc1

- inhibition [15]: 10%
- inhibition [6]: 9%
- inhibition [8]: 36%
- inhibition [16]: 14%
- inhibition [10]: 12%
- inhibition [11]: 32%
- inhibition [12]: 62%
- inhibition [13]: 10%
SMILES: CC(C)(C)C(=O)Oc1ccc(C(=O)c2ccccc2)c(OC(=O)C(C)(C)C)c1

- IC50 [4]: 1.5 µM
SMILES: CC(CO)Cc1cc(C(=O)c2ccccc2)ccc1OC(=O)C(C)(C)C (stereo not given)

- inhibition [15]: 72%
- inhibition [6]: 82%
- inhibition [17]: 38%
- IC50 [18]: Not Active
- inhibition [8]: 81%
- inhibition [19]: 59%
- inhibition [16]: 62%
- inhibition [10]: 85%
- IC50 [20]: 0.027 µM
- inhibition [21]: 38%
- inhibition [22]: 21%
- IC50 [3]: Not Active
- Ki [23]: 0.068 µM
SMILES: CC(C)(C)C(=O)Oc1ccc(C(=O)c2ccc(OC(=O)C(C)(C)C)cc2OC(=O)C(C)(C)C)c(OC(=O)C(C)(C)C)c1

- IC50 [4]: 1.9 µM
SMILES: CC(C)(C)C(=O)Oc1coc(COC(=O)c2ccc(-c3ccccc3)cc2)cc1=O

- IC50 [1]: 0.85 µM
SMILES: C=C(C)Cc1cc(C(=O)c2ccccc2)ccc1OC(=O)C(C)(C)C

- IC50 [1]: 0.45 µM
SMILES: CC(C)(C)C(=O)Oc1ccc(Oc2ccc(OC(=O)C(C)(C)C)cc2)cc1

- IC50 [5]: 12 µM
SMILES: CC(C(=O)O)c1cc(C(=O)c2ccccc2)ccc1OC(=O)C(C)(C)C (stereo not given)

- IC50 [4]: 1.5 µM
SMILES: CC(C)(C)C(=O)Oc1ccc(C(O)c2ccc(OC(=O)C(C)(C)C)cc2)cc1

- IC50 [1]: 10 µM
SMILES: CC(C)(C)C(=O)Oc1ccccc1C(=O)c1ccccc1

- IC50 [1]: 0.14 µM
SMILES: CC(C)(C)C(=O)Oc1ccc(C(=O)c2ccc(Cl)cc2)cc1
